HNF4A DNA FP – change in binding of human HNF4 alpha to DNA; P41235; AID 1224865; HNF4a-FITC DNA binding, fluorescence polarization, 1 h; 360,000 tested, 0.3% active; activity change, % at 10 µM; in the data active = activity change above about 30%, passing the limit was not always enough
Target sequence (P41235 whole entry, looked up): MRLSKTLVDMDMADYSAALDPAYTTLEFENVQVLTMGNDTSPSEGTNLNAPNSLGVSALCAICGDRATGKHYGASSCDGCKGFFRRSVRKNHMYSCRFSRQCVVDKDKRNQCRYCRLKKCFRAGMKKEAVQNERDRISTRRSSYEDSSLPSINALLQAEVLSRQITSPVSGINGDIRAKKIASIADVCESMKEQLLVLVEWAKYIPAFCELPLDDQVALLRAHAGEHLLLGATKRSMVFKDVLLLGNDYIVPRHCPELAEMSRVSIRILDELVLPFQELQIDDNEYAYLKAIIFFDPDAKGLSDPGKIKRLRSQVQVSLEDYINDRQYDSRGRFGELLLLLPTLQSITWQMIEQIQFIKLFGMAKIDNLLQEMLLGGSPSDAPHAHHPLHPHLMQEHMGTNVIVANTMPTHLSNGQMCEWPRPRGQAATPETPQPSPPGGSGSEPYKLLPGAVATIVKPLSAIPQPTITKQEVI
CSN deneddyl inh – CSN deneddylation inhibition. AID 651999. Q92905. 360,000 tested, 0.38% active. inhibition, % at 12.5 µM. Purified CSN, SCF-Nedd8-OG deneddylation, fluorescence polarization;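 active = pattern-corrected inhibition above about 35%, with an unprinted fluorescence ratio check between 0.5 and 1.5, limit read from the data, passing the limit was not always enough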;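 note: 0% = enzyme with substrate and 100% = substrate without enzyme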
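Material: purified human Csn5 enzyme expressed in HEK293T cells / Medium: Tris buffer pH 7.5, NaCl, DTT, Tween-20, trehalose, ovalbumin / Compound dosing: 12.5 µM single point / Schedule: 90 min incubation of compound, enzyme and substrate at room temperature / Signal: fluorescence polarization of the substrate / Control set: no-enzyme wells high, enzyme-with-substrate wells low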
aDG glyco up – increases alpha dystroglycan glycosylation. activation, % at 10 µM. AID 624168. 360,000 tested, 0.22% active. Pro5-aDG cells, alpha-DG glycosylation AlphaScreen (IIH6); 0% Pro5, 100% B10-LARGE cell signal;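 active = activation of at least 8% versus controls, or a plate z-score of at least 8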;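 note: Pro5 are CHO cells carrying HIG-tagged alpha-DG that lacks glycosylation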
NR1D1 modulator – Rev-erb alpha (human) modulation; Rev-erbα–FITC-DNA binding, fluorescence polarization, 90 min; activity, % at 10 µM; 370,000 tested, 0.79% active; AID 1259318;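 active = activity above about 14%, limit read from the data; passing the limit was not always enough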;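 note: 0% = DMSO wells with 35 nM protein and 100% = DMSO wells with 750 nM protein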
Rev-erbA confirm – Rev-erb alpha (human) modulation, hit confirmation | shares compounds with NR1D1 modulator | Rev-erb alpha FITC-DNA binding, fluorescence polarization, 90 min | activation, % at 25 µM | 3,000 tested, 61% active;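 active = activation at or above a set limit, or at least 3 SD above the negative control mean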;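 note: 0% = 35 nM protein with DMSO and 100% = 750 nM protein high control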
RORg DNA counter – counter-screen for Rev-erb alpha modulators: RORgamma DNA binding | purified RORgamma protein-FITC-DNA binding, fluorescence polarization | IC50, µM | shares compounds with NR1D1 modulator | 910 tested, 8% active;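 active = Compounds whose fitted half-maximal concentration for disrupting protein-DNA binding is below 10 micromolar; the record names Rev-erb in its text, so the target is in doubt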
The depositor's hits bear a star; i = inactive; nt = no result given. In the library only some 1.5% were active in any assay of this set; here they are far more common.

SMILES	HNF4A DNA FP	CSN deneddyl inh	aDG glyco up	NR1D1 modulator	Rev-erbA confirm	others
CCOC(=O)c1sc(NC(=O)CSc2nc3c(cc2C#N)CCCCC3)c(C#N)c1C	7	0	0	30*	20*
Cc1cc(NC(=O)CSc2nc(-c3cccs3)nc3ccccc23)no1	4	-4	0	28*	19*
O=C(CCn1c(=S)[nH]c2ccccc2c1=O)NCCSCc1ccccc1	2	-7	0	3	nt
CCOC(=O)c1cc(-c2ccccc2)sc1NC(=O)C(C)(C)C	-3	0	0	2	nt
O=C(c1ccco1)N1C(=O)c2cccc3cccc1c23	-2	-4	0	-3	nt
CN(C)c1ccc(S(=O)(=O)N2CCCCC2)cc1NC(=O)C1CSC2(C)CCC(=O)N12 (stereo not drawn)	1	2	0	3	nt
CCCC(=O)N(c1ccc(OCC)cc1)S(=O)(=O)c1ccc2c3c(cccc13)C(=O)N2C	0	1	1	43*	17
Nc1[nH]c(C(=O)c2ccccc2)c(-c2ccc3ccccc3c2)c1C(=O)NCCc1ccc(Cl)cc1	nt	nt	nt	0	nt
CCOC(=O)c1c(C)nc2sc3c(=O)n(-c4ccc(OC)cc4)cnc3c2c1-c1ccc(OC)cc1	2	2	0	35*	-14
Cc1ccc(C2(C(F)(F)F)NC(=O)N3C(=C2C#N)Nc2ccccc23)cc1 (stereo not drawn)	6	-1	0	33*	32*	RORg DNA counter=i
Cc1c(C)c2ccc(OCC(=O)Nc3ccc(S(N)(=O)=O)cc3)c(C)c2oc1=O	3	14	0	25*	11
Cc1cc(Cl)ccc1Oc1ncc(-c2ccc(Cl)cc2)cn1	-3	0	0	24*	18*
CN1CCN(c2ccccc2NC(=O)c2ccc(N3CCCC3)c([N+](=O)[O-])c2)CC1	-2	-5	0	16*	9
O=C(CSc1ncnc2c1oc1ccccc12)Nc1cccc(Cl)c1	-1	1	0	430*	371*	RORg DNA counter=i
COc1ccc(OC)c(/C=C/c2ccc3cccc(O)c3n2)c1	2	0	0	4	nt
COc1cc(/C=C(\C#N)c2nc3ccccc3o2)ccc1O	190	109	0	43*	60*	RORg DNA counter=>40
O=C(NCc1ccccc1)C(c1cc2ccccc2o1)n1c(=O)c(-c2ccccc2)nc2ccccc21 (stereo not drawn)	7	-3	0	47*	28*	RORg DNA counter=>40
C[C@H](O)[C@@H]1CN2CCc3ccc(N4CCOCC4)cc3[C@@H]2C[C@@H]1N(C)CC1CCCCC1	nt	nt	nt	3	nt
CCCn1c(NC(=O)c2ccccc2)nc(Cc2ccccc2)c1Cc1ccccc1	nt	nt	nt	-7	nt
O=C(c1ccccc1F)N1C(=O)c2cccc3cccc1c23	-2	2	0	25*	10
COC(=O)CSc1nc2cc3c(cc2cc1C#N)OCO3	4	5	0	58*	23*
COC(=O)C1CN(C2CCCC2)CCS(=O)(=O)N1Cc1cn(Cc2ccccc2)nn1 (stereo not drawn)	nt	nt	nt	-5	nt
COC(=O)[C@]12C[C@H](CC(=O)NCCCCc3ccccc3)C(=O)N(Cc3ccc(Cl)cc3Cl)C1=C[C@H](C(C)(C)C)O[C@@H]2C	nt	nt	nt	4	nt
COc1ccccc1Oc1ccc2c(c1)C(=O)N(c1ccc(Br)c3cccnc13)C2=O	4	2	0	39*	22*
O=C(CN1C(=O)C2CCCCN2C(=O)c2ccccc21)N1CCCC1 (stereo not drawn)	nt	nt	nt	-5	nt
SMILES	HNF4A DNA FP	CSN deneddyl inh	aDG glyco up	NR1D1 modulator	Rev-erbA confirm	others
COc1ccc(-c2cc(C(F)F)n3ncc(C(=O)NCC4CCCO4)c3n2)cc1 (stereo not drawn)	0	-3	0	36*	15
Cc1[nH]c2ccccc2c1-c1csc(N)n1	6	8	0	1	nt
O=C(CCn1c(=S)[nH]c2ccccc2c1=O)Nc1cccc(Cl)c1	-2	0	0	10	nt
COc1ccccc1C(=O)Nc1ccc2c(c1)CCCN2C(=O)c1cccs1	2	2	0	-4	nt
CCN[C@@H]1C[C@H](N)[C@@H](O[C@H]2OC(CN)=CC[C@H]2N)[C@H](O)[C@H]1OC1OC[C@](C)(O)[C@H](NC)[C@H]1O (stereo partly drawn)	nt	nt	nt	8	nt
CCC(C)Sc1ccc(-c2nc3ccc(Cl)cn3c2NCc2ccccc2)cc1 (stereo not drawn)	8	5	1	26*	15
CCCCNC(=O)O[C@H]1CC[C@@]23CCCN2C(=O)CCC[C@H]3C1	nt	nt	nt	-1	nt
O=C(c1ccc(Cl)cc1)C(CN1CCCCC1)c1ccccc1 (stereo not drawn)	-1	4	0	-1	nt
Oc1ccccc1N=Nc1nc(-c2ccccc2)c(-c2ccccc2)[nH]1	23	5	0	25*	33*	RORg DNA counter=>40
COc1cccc(NC(=O)c2cc(C(=O)Nc3cccc(OC)c3)n(C)n2)c1	0	0	0	1	nt
COC(=O)c1c(NC(=O)C2Cc3ccccc3C(=O)O2)sc2c1CCCC2 (stereo not drawn)	5	3	0	50*	22*
O=C(NCCN1CCC(Cc2ccccc2)CC1)C1CCCN(S(=O)(=O)c2ccc([N+](=O)[O-])cc2)C1 (stereo not drawn)	nt	nt	nt	-4	nt
CCOC(=O)CC[C@H]1CC[C@]2(CCCN(C(=O)C3CCCC3)C2)O1	nt	nt	nt	6	nt
COc1ccc(C(=O)C[n+]2ccc3c(c2)nc(Cc2ccccc2)n3C)cc1	nt	nt	nt	6	nt
O=C1/C(=C/c2ccc(N3CCCC3)cc2)NC(=S)N1C1CC1	169	134	0	27*	27*
COCc1cc(C)nc(Nc2ccc(C)cc2C)c1C#N	0	5	0	29*	1
CN(CCO)c1ccc(C=NNc2ccc([N+](=O)[O-])cc2S(=O)(=O)Nc2ccccc2C(=O)O)cc1	47*	24	0	21*	4
C=CCN1[C@@H](Cc2ccccc2)COc2cccc(F)c2S1(=O)=O	nt	nt	nt	-4	nt
Cc1ccc(S(=O)(=O)NCC2CN(S(=O)(=O)c3ccc(C)cc3)c3ccccc3C(=O)N2c2ccc(F)cc2)cc1 (stereo not drawn)	nt	nt	nt	1	nt
CN(C)S(=O)(=O)Nc1cccc(Br)c1	5	2	0	-2	nt
O=C(Nc1ccc(Cl)c(Cl)c1)c1ccc(Cl)c(Cl)c1	0	3	1	3	nt
Nc1nc(-c2ccccc2)c(-c2ccccc2)n1N	17	7	0	6	nt
COc1cc([C@@H]2c3cc4c(cc3C(O[C@@H]3O[C@@H]5CO[C@@H](c6cccs6)OC5[C@H](O)[C@H]3O)C3COC(=O)[C@@H]32)OCO4)cc(OC)c1O (stereo partly drawn)	nt	nt	nt	2	nt
Cc1cc2cc3c(cc2nc1SCC(=O)N1CCOCC1)OCO3	2	2	0	-2	nt
COc1cc(C(=O)NCc2ccc(-c3nc4ccccc4o3)cc2)cc(OC)c1OC	3	1	0	26*	11
O=[N+]([O-])c1cccc(-c2nc(-c3cccs3)c(-c3cccs3)[nH]2)c1	15	3	0	29*	25*
Cc1cc(N(C)C(=O)c2ccc3c(c2)S(=O)(=O)c2cc(Cl)ccc2C3=O)c(C(F)(F)F)o1	0	1	0	20*	20*
Cc1ccc(NC(=O)CSc2nc3ncc(Br)cc3[nH]2)cc1C	0	4	0	195*	186*	RORg DNA counter=>40
CCc1nnc2sc(-c3ccc(NC(=O)c4ccc5c(c4)OCCO5)cc3)nn12	-1	-3	1	92*	58*
